Assay outcomes as filed in PubChem BioAssay.
In the library only some 2.3% were active in any assay of this set; here they are far more common.
STEP block: STEP phosphatase inhibitors, primary screen, biochemical, fluorescence intensity, uHTS; Tyrosine-protein phosphatase non-receptor type 5 (Homo sapiens), P54829; recombinant STEP, OMFP fluorogenic substrate; inhibition, % at 20 µM; 360,000 compounds, 0.25% hits; AID 588621, 2011;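 active = inhibition at 20 µM, scaled per plate between control wells, above about 37%, limit read from the data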;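 also: 0% = DMSO with enzyme and substrate and 100% = substrate only without enzyme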
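Material: STEP (striatal-enriched tyrosine phosphatase) enzyme, cell-free | Medium: 50 mM Bis-Tris pH 6.0 with 2.5 mM DTT and 0.005% Tween 20 | Read-out: Percent inhibition scaled to no-enzyme and uninhibited-enzyme controls, plate-pattern corrected | Signal: Fluorescence read at 480 nm ex / 540 nm em | Times: 20 min reaction, room temperature, in the dark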
SUMO1 PPI mod: modulators of SUMO1 protein-protein interactions, primary screen, biochemical, uHTS; inhibition, % at 20 µM; AID 602429, 2012; 360,000 compounds, 0.33% hits; SUMO1 binding to a labelled peptide, TR-FRET, 1 h; Small ubiquitin-related modifier 1 (Homo sapiens), P63165; in the data active = inhibition above about 37%
Rpn11 inh: Rpn11 (PSMD14) deubiquitinase inhibitors, primary screen, biochemical, fluorescence polarization, uHTS; 26S proteasome non-ATPase regulatory subunit 14 (Homo sapiens), O00487; inhibition, % at 20 µM; human 26S proteasome, Ub4-pepOG fluorescence polarization; 20S core pre-blocked with epoxomicin; 360,000 compounds, 0.59% hits;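 active = inhibition at 20 µM, scaled to each plate's controls, above about 33%, limit read from the data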
LMPTP block: LMPTP phosphatase inhibitors, primary screen, biochemical, fluorescence intensity, uHTS; Low molecular weight phosphotyrosine protein phosphatase (Homo sapiens), P24666; recombinant LMPTP-A, OMFP fluorogenic substrate; inhibition, % at 20 µM; 360,000 compounds, 0.22% hits; AID 651560, 2012;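 active = compounds that cut the enzyme signal by at least half of the control window in the single-dose screen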;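 also: plate controls were DMSO wells with enzyme plus substrate for no effect and substrate without enzyme for full effect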
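Assay system: LMPTP-A phosphatase enzyme | Input: 0.625 nM enzyme | Also added: Fluorogenic phosphatase substrate OMFP at 400 µM final | Compound dosing: One test concentration per compound, 20 µM, with 3% DMSO overall | Schedule: 50 min enzyme reaction at room temperature, protected from light | Signal: Fluorescence intensity | Benchmarks: no-enzyme and uninhibited controls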
Scp-1 inhibitor: Scp-1 phosphatase inhibitors, primary screen, biochemical, colorimetric, uHTS; Carboxy-terminal domain RNA polymerase II polypeptide A small phosphatase 1 (Homo …; Recombinant Scp1, phosphopeptide, malachite green phosphate absorbance; inhibition, % at 20 µM; 340,000 compounds, 0.88% hits;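 active = inhibition above about 50% at 20 µM, limit read from the data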;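 also: plate controls were DMSO wells with enzyme for no effect and wells lacking enzyme for full effect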
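Times: enzyme reaction 45 min at room temperature, colour 5 min, stabilisation 30 min. Material: SCP-1 catalytic fragment, aa 76-261. Medium: Acidic Tris acetate buffer with magnesium and detergent. Signal: colorimetric free-phosphate detection, absorbance 630 nm. Read-out basis: % inhibition of SCP-1 phosphate liberation. Reagent: Phosphorylated 17-residue peptide substrate.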
DNMT1 block: human DNMT1 methyltransferase inhibitors, primary screen, biochemical, molecular beacon, fluorescence, HinP1I cleavage, uHTS | DNA (cytosine-5)-methyltransferase 1 (Homo sapiens), P26358 | inhibition (reported as % activation of signal), % at 10 µM | 360,000 compounds, 0.83% hits | AID 588458, 2011; in the data active = inhibition above about 50%
Rpn11 confirm: Rpn11 (PSMD14) deubiquitinase inhibitors, confirmation, biochemical, fluorescence polarization, single concentration | shares compounds with Rpn11 inh | purified human 26S proteasome, Ub4-pepOG fluorescence polarization; proteasome pretreated with epoxomicin | inhibition, % at 20 µM | 1,900 compounds, 29% hits
MMP-2 inh: MMP-2 enzyme inhibition, confirmation, counter-screen for RPN11 inhibitor project, biochemical, fluorescence, single concentration; inhibition, % at 20 µM; 1,900 compounds, 4% hits; recombinant MMP-2, FRET peptide cleavage fluorescence; shares compounds with Rpn11 inh;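 also: human MMP-2 activated beforehand with APMA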
Thrombin inh: bovine thrombin protease inhibition, confirmation, counter-screen for Rpn11 inhibitor project, biochemical, fluorescence polarization, single concentration; bovine thrombin cleavage of Ub4-pepOG; shares compounds with Rpn11 inh; inhibition, % at 20 µM; 1,900 compounds, 13% hits;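 active = mean inhibition at least 40% at 20 µM, or signal 3 deviations below plate average, so some actives read negative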;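 also: plate controls were thrombin with DMSO for no effect and buffer wells lacking thrombin for full effect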
Target sequence (P00735 whole entry, looked up): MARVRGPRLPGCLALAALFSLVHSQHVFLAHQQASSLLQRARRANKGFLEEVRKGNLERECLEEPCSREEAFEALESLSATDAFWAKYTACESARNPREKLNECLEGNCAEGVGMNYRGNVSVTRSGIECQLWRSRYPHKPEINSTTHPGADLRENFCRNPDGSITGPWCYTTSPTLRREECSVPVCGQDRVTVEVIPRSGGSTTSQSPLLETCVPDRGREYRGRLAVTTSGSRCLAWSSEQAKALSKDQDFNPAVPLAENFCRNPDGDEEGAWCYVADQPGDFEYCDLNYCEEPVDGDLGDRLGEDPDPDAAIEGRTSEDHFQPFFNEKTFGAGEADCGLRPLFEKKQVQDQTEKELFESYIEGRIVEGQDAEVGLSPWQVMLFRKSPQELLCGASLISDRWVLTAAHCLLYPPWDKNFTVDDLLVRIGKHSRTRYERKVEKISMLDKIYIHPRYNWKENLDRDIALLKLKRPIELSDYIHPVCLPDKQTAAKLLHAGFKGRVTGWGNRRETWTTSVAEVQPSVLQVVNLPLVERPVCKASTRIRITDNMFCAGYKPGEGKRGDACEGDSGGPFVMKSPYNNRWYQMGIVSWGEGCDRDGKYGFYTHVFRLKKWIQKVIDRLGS
Starred values were filed as active, the others as inactive; . = no result shown. Rule as the data show it, unless noted: active = inhibition above about 40%; inactive = the rest.

SMILES	STEP block	SUMO1 PPI mod	Rpn11 inh	LMPTP block	Scp-1 inhibitor	DNMT1 block	Rpn11 confirm	MMP-2 inh	Thrombin inh
Clc1ccccc1Nc1nnc(-c2ccncc2)s1	0	-11	-3	-1	-8	-3	.	.	.
Cc1ccnc2nc(C(=O)Nc3ccc(N4CCOCC4)cc3)nn12	0	6	133*	0	-2	-3	-5	-49	-10
CN(C)CCCNc1nc2cc(-c3ccc4c(ccn4C)c3)sc2c(=O)n1C	-1	22	39*	-2	.	-22	18	7	-15
N#Cc1c(-c2cccs2)nc(SCC(=O)c2cccs2)[nH]c1=O	5	18	47*	1	2	0	68*	4	44*
COc1ccc(CC(=O)Nc2ccc(-c3nc4cc(C)ccc4o3)c(O)c2)cc1OC	6	-57	66*	13	-1	47	9	-23	7
C=CCc1cc(/C=C2/NC(=S)NC2=O)cc(OC)c1O	2	-24	47*	0	0	-5	32	8	22
Cc1cccc(N2CC34C=CC(O3)C(C(=O)O)C4C2=O)c1 (stereo unspecified)	2	0	-1	0	0	7	.	.	.
FC(F)(F)C(F)(F)C(F)(F)c1nnc2ccc(N3CCOCC3)nn12	4	-2	92*	-2	-4	3	-10	-20	-10
COc1cc(/C=N/NC(=O)c2ccncc2)ccc1OCC(=O)Nc1ccccc1	-4	-7	-8	1	5	3	.	.	.
O=C(/C(=C(\[O-])c1ccccc1)[n+]1ccc2ccccc2c1)c1ccccc1	-4	-6	43*	2	-4	-13	-34	-47	-38
Cn1c(=O)cc(OCC(=O)NCCc2ccc(Cl)cc2)c2ccccc21	-1	1	4	-2	-6	1	.	.	.
OC[C@@H]1CN(Cc2ccc(Cl)cc2)C[C@H](n2cnc3c(NC4CC4)ncnc32)O1	-1	2	-9	2	.	3	.	.	.
COc1ccc(Cc2nnc(NC(=O)CS(=O)(=O)c3ccccc3)s2)cc1OC	1	8	4	-1	-10	0	.	.	.
CCCN(C(=O)CSc1ncnc2sccc12)c1c(N)n(Cc2ccccc2)c(=O)[nH]c1=O	3	3	1	0	-7	-5	.	.	.
Cn1c(=O)oc2cc(S(=O)(=O)NCC3CCCO3)ccc21 (stereo unspecified)	-5	0	76*	-1	-2	10	22	-4	20
Cn1c(=O)oc2cc(S(=O)(=O)Nc3cccc4c3CCCC4)ccc21	-5	3	42*	-1	-11	-1	38	20	24
CC(=O)c1ccc(NC(=O)c2ccc(COc3ccccc3[N+](=O)[O-])o2)cc1	-1	2	49*	6	1	3	7	-3	-29
